Non-standard residues stand in square brackets, D forms with d. Residues, ends and D or L forms follow the SMILES beside them. Tpi = O=C(O)[C@@H]1Cc2c([nH]c3ccccc23)CN1
Experiments:
Mus musculus [1] = experiment: Analgesic activity in ICR mouse assessed as increase in pain threshold at 0.15 mmol/kg, po after 150 mins by tail flick method (reference value: 9.02 +/- 12.19 %); format: functional
Mus musculus [2] = experiment: Analgesic activity in ICR mouse assessed as increase in pain threshold at 0.15 mmol/kg, po after 30 mins by tail flick method (reference value: 5.03 +/- 10.26 %); format: functional
Mus musculus [3] = experiment: Analgesic activity in ICR mouse assessed as increase in pain threshold at 0.15 mmol/kg, po after 120 mins by tail flick method (reference value: 8.09 +/- 13.28 %); format: functional
Mus musculus [4] = experiment: Analgesic activity in ICR mouse assessed as increase in pain threshold at 0.15 mmol/kg, po after 60 mins by tail flick method (reference value: 7.45 +/- 8.03 %); format: functional
Mus musculus [5] = experiment: Analgesic activity in ICR mouse assessed as increase in pain threshold at 0.15 mmol/kg, po after 90 mins by tail flick method (reference value: 7.53 +/- 11.54 %); format: functional
Mus musculus [6] = experiment: Analgesic activity in ICR mouse assessed as increase in pain threshold at 0.15 mmol/kg, po after 180 mins by tail flick method (reference value: 8.75 +/- 9.73 %); format: functional
Mus musculus [7] = experiment: Antiinflammatory activity in ICR mouse assessed as inhibition of xylene-induced ear edema at 0.15 mmol/kg, po administered 30 mins before xylene challenge measured after 2 hrs relative to control; format: functional
Method in brief: (§1)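 Male ICR mice (20 ± 2 g), randomised to test, vehicle (CMC) and aspirin (10 mg/kg oral) groups. Test agents given orally as CMC suspension. After 30 min, 0.03 mL xylene applied to both faces of the right ear, left ear as control. At 2 h mice were killed and 7 mm ear punches weighed. Edema is the right-minus-left weight, and inhibition is taken against vehicle.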

Mus musculus [8] = experiment: Antiinflammatory activity in ICR mouse assessed as inhibition of xylene-induced ear edema at 0.05 mmol/kg, po administered 30 mins before xylene challenge measured after 2 hrs relative to control; format: functional; method in brief: as §1
Mus musculus [9] = experiment: Antiinflammatory activity in ICR mouse assessed as inhibition of xylene-induced ear edema at 0.10 mmol/kg, po administered 30 mins before xylene challenge measured after 2 hrs relative to control; format: functional; method in brief: as §1
Mus musculus [10] = experiment: Antiinflammatory activity in po dosed ICR mouse assessed as inhibition of xylene-induced ear edema administered 30 mins before xylene challenge measured after 2 hrs; format: functional, organism-based; method in brief: as §1

Row | SMILES | Activity (Mus musculus [1]) [%] | Activity (Mus musculus [2]) [%] | Activity (Mus musculus [3]) [%] | Activity (Mus musculus [4]) [%] | Activity (Mus musculus [5]) [%] | Activity (Mus musculus [6]) [%] | inhibition in vivo at 150 µmol/kg (Mus musculus [7]) [%] | inhibition in vivo at 50 µmol/kg (Mus musculus [8]) [%] | inhibition in vivo at 100 µmol/kg (Mus musculus [9]) [%] | inhibition (Mus musculus [10])
1 | CC(C)C[C@H](N)C(=O)N[C@@H](Cc1ccccc1)C(=O)N[C@@H](Cc1c[nH]c2ccccc12)C(=O)O (H-Leu-Phe-Trp-OH) | 9.77 | 25.38 | 18.92 | 28.79 | 20.13 | 7.98 |  |  |  | 
2 | O=C(CNC(=O)[C@@H]1Cc2c([nH]c3ccccc23)CN1)N[C@@H](Cc1ccccc1)C(=O)N[C@@H](Cc1c[nH]c2ccccc12)C(=O)O (H-[Tpi]GFW-OH) | 22.37 | 10.36 | 49.09 | 40.78 | 46.45 | 14.36 | 37.5 |  |  | 
3 | NCCCC[C@H](N)C(=O)N[C@@H](Cc1ccccc1)C(=O)N[C@@H](Cc1c[nH]c2ccccc12)C(=O)O (H-Lys-Phe-Trp-OH) | 11.23 | 20.16 | 20.14 | 25.43 | 23.47 | 8.41 |  |  |  | 
4 | NC(=O)CC[C@H](NC(=O)[C@@H]1Cc2c([nH]c3ccccc23)CN1)C(=O)N[C@@H](Cc1ccccc1)C(=O)N[C@@H](Cc1c[nH]c2ccccc12)C(=O)O (H-[Tpi]QFW-OH) | 18.32 | 41.83 | 32.33 | 47.33 | 51.25 | 22.45 | 42.4 |  |  | 
5 | CC(C)[C@H](NC(=O)[C@@H]1Cc2c([nH]c3ccccc23)CN1)C(=O)N[C@@H](Cc1ccccc1)C(=O)N[C@@H](Cc1c[nH]c2ccccc12)C(=O)O (H-[Tpi]VFW-OH) | 25.88 | 39.47 | 35.79 | 45.77 | 47.36 | 16.03 | 43.6 |  |  | 
6 | O=C(O)[C@H](Cc1c[nH]c2ccccc12)NC(=O)[C@H](Cc1ccccc1)NC(=O)[C@H](Cc1c[nH]c2ccccc12)NC(=O)[C@@H]1Cc2c([nH]c3ccccc23)CN1 (H-[Tpi]WFW-OH) | 16.69 | 35.05 | 28.55 | 36.45 | 35.19 | 14.23 | 51.5 |  |  | 
7 | O=C(O)CC[C@H](NC(=O)[C@@H]1Cc2c([nH]c3ccccc23)CN1)C(=O)N[C@@H](Cc1ccccc1)C(=O)N[C@@H](Cc1c[nH]c2ccccc12)C(=O)O (H-[Tpi]EFW-OH) | 12.25 | 18.24 | 39.23 | 17.23 | 29.25 | 12.32 | 28.4 |  |  | 
8 | N=C(N)NCCC[C@H](NC(=O)[C@@H]1Cc2c([nH]c3ccccc23)CN1)C(=O)N[C@@H](Cc1ccccc1)C(=O)N[C@@H](Cc1c[nH]c2ccccc12)C(=O)O (H-[Tpi]RFW-OH) | 29.38 | 38.16 | 37.12 | 35.13 | 46.08 | 21.55 | 57 | 11.3 | 26.5 | Dose-dependent effect
9 | O=C(O)[C@H](Cc1c[nH]c2ccccc12)NC(=O)[C@H](Cc1ccccc1)NC(=O)[C@H](Cc1cnc[nH]1)NC(=O)[C@@H]1Cc2c([nH]c3ccccc23)CN1 (H-[Tpi]HFW-OH) | 24.33 | 37.25 | 39.38 | 32.19 | 22.23 | 13.29 | 57.6 |  |  | 
10 | O=C(O)[C@H](Cc1c[nH]c2ccccc12)NC(=O)[C@H](Cc1ccccc1)NC(=O)[C@H](Cc1ccccc1)NC(=O)[C@@H]1Cc2c([nH]c3ccccc23)CN1 (H-[Tpi]FFW-OH) | 21.12 | 31.34 | 45.46 | 37.2 | 40.56 | 15.32 | 48.2 |  |  | 
11 | CC(=O)Oc1ccccc1C(=O)O [ASPIRIN] | 30.41 | 32.85 | 33.24 | 38.45 | 41.23 | 21.72 |  |  |  | 
12 | NC(=O)C[C@H](NC(=O)[C@@H]1Cc2c([nH]c3ccccc23)CN1)C(=O)N[C@@H](Cc1ccccc1)C(=O)N[C@@H](Cc1c[nH]c2ccccc12)C(=O)O (H-[Tpi]NFW-OH) | 22.12 | 21.24 | 39.25 | 45.23 | 34.56 | 19.45 | 55.8 |  |  | 
13 | O=C(O)[C@H](Cc1c[nH]c2ccccc12)NC(=O)[C@H](Cc1ccccc1)NC(=O)[C@H](CO)NC(=O)[C@@H]1Cc2c([nH]c3ccccc23)CN1 (H-[Tpi]SFW-OH) | 26.47 | 30.56 | 38.45 | 42.32 | 44.13 | 25.07 | 45.7 |  |  | 
14 | C[C@H](NC(=O)[C@@H]1Cc2c([nH]c3ccccc23)CN1)C(=O)N[C@@H](Cc1ccccc1)C(=O)N[C@@H](Cc1c[nH]c2ccccc12)C(=O)O (H-[Tpi]AFW-OH) | 28.79 | 37.58 | 42.03 | 48.23 | 46.48 | 19.22 | 52.7 | 32.6 | 44.8 | Dose-dependent effect
15 | O=C(O)C[C@H](NC(=O)[C@@H]1Cc2c([nH]c3ccccc23)CN1)C(=O)N[C@@H](Cc1ccccc1)C(=O)N[C@@H](Cc1c[nH]c2ccccc12)C(=O)O (H-[Tpi]DFW-OH) | 13.54 | 22.17 | 40.67 | 28.12 | 34.55 | 18.77 | 40 |  |  | 
16 | O=C(O)[C@H](Cc1c[nH]c2ccccc12)NC(=O)[C@H](Cc1ccccc1)NC(=O)[C@@H]1CCCN1C(=O)[C@@H]1Cc2c([nH]c3ccccc23)CN1 (H-[Tpi]PFW-OH) | 25.05 | 23.17 | 18.79 | 49.74 | 21.35 | 15.68 | 47.3 |  |  | 
17 | C[C@@H](O)[C@H](NC(=O)[C@@H]1Cc2c([nH]c3ccccc23)CN1)C(=O)N[C@@H](Cc1ccccc1)C(=O)N[C@@H](Cc1c[nH]c2ccccc12)C(=O)O (H-[Tpi]TFW-OH) | 23.19 | 30.75 | 42.43 | 38.2 | 40.36 | 19.25 | 50.6 |  |  | 
18 | CC[C@H](C)[C@H](NC(=O)[C@@H]1Cc2c([nH]c3ccccc23)CN1)C(=O)N[C@@H](Cc1ccccc1)C(=O)N[C@@H](Cc1c[nH]c2ccccc12)C(=O)O (H-[Tpi]IFW-OH) | 15.25 | 33.01 | 27.32 | 38.01 | 41.23 | 16.13 | 56.4 |  |  | 

From ChEMBL document CHEMBL1781989, “Novel β-carboline-tripeptide conjugates attenuate mesenteric ischemia/reperfusion injury in the rat” (2011)
